The record followed here is ChEMBL document CHEMBL3627646, “Synthesis and biological activity of amino acid derivatives of avarone and its model compound” (Bioorg Med Chem, 2015).

Data set [1] is described as follows: Cytotoxicity against human Fem-X cells assessed as cell survival after 72 hrs by MTT assay. Format: functional, cell-based. An outline of the steps:
(§1)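 Cells seeded (HeLa 2000, MDA-MB-453 3000, others 5000 per well), treated 24 h later (K562 after 2 h). Five double-diluted final concentrations, 200–12.5 μM, from 10 mM DMSO stocks, in RPMI-1640 with 10% FBS, pH 7.2, 72 h. MTT 4 h at 37 °C, SDS added, A570 read next day. Survival relative to medium control; IC50 from survival curves; triplicate; cisplatin positive control.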

In data set [2] the test system is Saccharomyces cerevisiae. Kind of data set: Antifungal activity against Saccharomyces cerevisiae ATCC 9763 after 24 hrs by microbroth double dilution method. It is filed as functional. Background: Broth dilution looks for growth in wells or tubes with falling amounts of substance.
Data set [3] concerns MDA-MB-453. Kind of data set: Cytotoxicity against human MDA-MB-453 cells assessed as cell survival after 72 hrs by MTT assay. Format: functional, cell-based. The following applies: MDA-MB-453, 72 h. An outline of the steps:
as §1
(In general: Tetrazolium dyes change colour on reduction, which living cells bring about.)

Data set [4] relates to Staphylococcus aureus. Kind of data set: Antibacterial activity against Staphylococcus aureus ATCC 6538 after 24 hrs by microbroth double dilution method. Format: functional. The following applies: ATCC 6538, 24 h. In outline: (§2)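 Microbroth double dilution in Mueller Hinton broth; compound stock 10 mg/mL in DMSO serially halved across rows. Wells inoculated with 10 μL culture at 10^6 cells/mL, incubated 37 °C for 24 h. Amikacin row as positive control, DMSO row as negative control. MIC taken as lowest concentration inhibiting bacterial growth.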

Data set [5] deals with Micrococcus luteus. The experiment in a line: Antibacterial activity against Micrococcus luteus ATCC 4698 after 24 hrs by microbroth double dilution method. Format: functional. The note with it: ATCC 4698, 24 h. An outline of the steps: as §2
Data set [6] concerns Candida albicans. Kind of data set: Antifungal activity against Candida albicans ATCC 10231 after 24 hrs by microbroth double dilution method. It is filed as functional.
Data set [7] has as its system Micrococcus flavus. The experiment in a line: Antibacterial activity against Micrococcus flavus ATCC 10240 after 24 hrs by microbroth double dilution method. The note with it: ATCC 10240, 24 h. Format: functional. An outline of the steps:
as §2

Data set [8] deals with MRC5. Kind of data set: Cytotoxicity against human MRC5 cells assessed as cell survival after 72 hrs by MTT assay. The following applies: MRC5, 72 h. Format: cell-based. An outline of the steps:
as §1

Data set [9] deals with Escherichia coli. The experiment in a line: Antibacterial activity against Escherichia coli ATCC 25922 after 24 hrs by microbroth double dilution method. Format: functional. The note with it: ATCC 25922, 24 h. An outline of the steps: as §2
Data set [10] concerns Kocuria rhizophila. The experiment in a line: Antibacterial activity against Kocuria rhizophila ATCC 9341 after 24 hrs by microbroth double dilution method. It is filed as functional. The note with it: ATCC 9341, 24 h. In outline: as §2
Data set [11] concerns Aspergillus brasiliensis. The experiment in a line: Antifungal activity against Aspergillus brasiliensis ATCC 16404 after 24 hrs by microbroth double dilution method. Format: functional.
For data set [12], the system named is A549. The experiment in a line: Cytotoxicity against human A549 cells assessed as cell survival after 72 hrs by MTT assay. It is filed as functional, cell-based. The note with it: A549, 72 h. An outline of the steps:
as §1

Data set [13] relates to Clostridium sporogenes. Kind of data set: Antibacterial activity against Clostridium sporogenes ATCC 19404 after 24 hrs by microbroth double dilution method. The note with it: ATCC 19404, 24 h. Format: functional. An outline of the steps: as §2
In data set [14] the test system is Proteus hauseri. The experiment in a line: Antibacterial activity against Proteus hauseri ATCC 13315 after 24 hrs by microbroth double dilution method. Format: functional. The following applies: ATCC 13315, 24 h. An outline of the steps: as §2
For data set [15], the system named is Pseudomonas aeruginosa. The experiment in a line: Antibacterial activity against Pseudomonas aeruginosa ATCC 9027 after 24 hrs by microbroth double dilution method. Format: functional. The note with it: ATCC 9027, 24 h. In outline: as §2
For data set [16], the system named is HeLa. The experiment in a line: Cytotoxicity against human HeLa cells assessed as cell survival after 72 hrs by MTT assay. Format: functional, cell-based. An outline of the steps:
as §1

Data set [17] concerns K562. The experiment in a line: Cytotoxicity against human K562 cells assessed as cell survival after 72 hrs by MTT assay. The note with it: K562, 72 h. It is filed as functional, cell-based. In outline:
as §1

Data set [18] concerns Salmonella enterica. The experiment in a line: Antibacterial activity against Salmonella enterica ATCC 13076 after 24 hrs by microbroth double dilution method. It is filed as functional. The note with it: ATCC 13076, 24 h. An outline of the steps: as §2
The subject of data set [19] is Bacillus subtilis. The experiment in a line: Antibacterial activity against Bacillus subtilis ATCC 6633 after 24 hrs by microbroth double dilution method. Format: functional. The note with it: ATCC 6633, 24 h. In outline:
as §2

In data set [20] the test system is Artemia salina. Kind of data set: Cytotoxicity in Brine shrimp assessed as nauplii mortality after 24 hrs. It is filed as organism-based. The following applies: in vivo. In outline: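 Artemia salina eggs hatched in aerated tap water with dried yeast at 18–20 °C under illumination for 48 h, and freshly hatched nauplii were used. Compounds in DMSO (0.01–1 mg) were added to 950 µL artificial seawater containing 10–20 nauplii, with 5% final DMSO. After 24 h under illumination at room temperature, dead and surviving nauplii were counted and statistically analysed.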

In brackets after ≈: the same amount, converted by molar mass. Activity calls are given as the source filed them. The calls are words filed in the database; no cut-off is given here.

On to `CC(C)(C)C1=CC(=O)C=C(N[C@@H](Cc2c[nH]c3ccccc23)C(=O)O)C1=O`, for which the half-inhibitory concentration (IC50) (commonly the concentration that inhibits the measured activity by half) in [1] was 34.7 µM; in [3], 120 µM; in data set [8], greater than 200 µM; in [12], 198 µM; in data set [16] it was 106 µM; in [17], 25 µM. Further, the minimal inhibitory concentration (MIC) (usually the lowest concentration found to suppress growth) in data set [2] (ATCC 9763, 24 h) came out at 213 µM (≈ 78.1 µg/mL); in data set [4], 855 µM (≈ 313 µg/mL); in data set [5], 1710 µM (≈ 626 µg/mL); in data set [6] (ATCC 10231, 24 h) it was 213 µM (≈ 78.1 µg/mL); in data set [7] it was 1710 µM (≈ 626 µg/mL); in [9] it was 1710 µM (≈ 626 µg/mL). The minimal inhibitory concentration (MIC) turned out to be 1710 µM (≈ 626 µg/mL) in data set [10]; 1410 µM (≈ 516 µg/mL) in data set [11] (ATCC 16404, 24 h); 1710 µM (≈ 626 µg/mL) in data set [13]; 1710 µM (≈ 626 µg/mL) in [14]; 1710 µM (≈ 626 µg/mL) in [15]; 1710 µM (≈ 626 µg/mL) in data set [18]. Besides, the MIC in data set [19] was 1710 µM (≈ 626 µg/mL).

In the case of `CC1=CCC[C@H]2[C@](C)(CC3=CC(=O)C=CC3=O)[C@@H](C)CC[C@]12C` [AVARONE], the IC50 in [1] was 40.3 µM; in data set [3], 16.7 µM; in data set [8], greater than 200 µM; in [12], 30 µM; in [16] it was 18.1 µM; in data set [17], 17.1 µM. Besides, the MIC entry in data set [2], in [6] and in data set [11] was “inactive” in each case. Moreover, the minimum inhibitory concentration (MIC) stood at 40.1 µM (≈ 12.5 µg/mL) in [4]; 2000 µM (≈ 625 µg/mL) in [5]; 20 µM (≈ 6.26 µg/mL) in data set [7]; 441 µM (≈ 138 µg/mL) in [9]; 20 µM (≈ 6.26 µg/mL) in data set [10]; 20 µM (≈ 6.26 µg/mL) in data set [13]. Besides, the MIC worked out at 27.6 µM (≈ 8.61 µg/mL) in [14], 13.8 µM (≈ 4.31 µg/mL) in data set [15], 55.1 µM (≈ 17.2 µg/mL) in [18] and 80.1 µM (≈ 25 µg/mL) in data set [19]. Further, the median lethal concentration (LC50) – broadly, the concentration that kills 50% of the test population – in data set [20] is listed as 170 ppm.

For the molecule `CC1=CCC[C@H]2[C@](C)(CC3=CC(=O)C=C(N[C@@H](Cc4ccccc4)C(=O)O)C3=O)[C@@H](C)CC[C@]12C`, the IC50 in data set [1] is 17.3 µM; in [3], 16.6 µM; in data set [8] it was greater than 200 µM; in data set [12], 40.1 µM; in [16] it was 14.6 µM; in data set [17], 20.5 µM. Moreover, the MIC came out at 10.3 µM (≈ 4.91 µg/mL) in data set [2] (ATCC 9763, 24 h); 10.3 µM (≈ 4.91 µg/mL) in data set [4]; 10.3 µM (≈ 4.91 µg/mL) in data set [5]; 164 µM (≈ 78.1 µg/mL) in [6] (ATCC 10231, 24 h); 82.1 µM (≈ 39.1 µg/mL) in data set [7]; 10.3 µM (≈ 4.91 µg/mL) in [9]. Moreover, the MIC worked out at 331 µM (≈ 157 µg/mL) in [10]; 1320 µM (≈ 626 µg/mL) in [11] (ATCC 16404, 24 h); 82.1 µM (≈ 39.1 µg/mL) in [13]; 82.1 µM (≈ 39.1 µg/mL) in data set [14]; 20.6 µM (≈ 9.81 µg/mL) in data set [15]; 20.6 µM (≈ 9.81 µg/mL) in [18]. This molecule yielded an MIC in data set [19] of 20.6 µM (≈ 9.81 µg/mL). Moreover, the LC50 in [20] is listed as 96.7 ppm.

For the molecule `CC(C)(C)C1=CC(=O)C=C(NCC(=O)O)C1=O`, the IC50 in data set [1] is 34.3 µM; in [3], 171 µM; in data set [8], greater than 200 µM; in data set [12], greater than 200 µM; in data set [16], 132 µM; in [17], 85 µM. For the same molecule, the minimum inhibitory concentration (MIC) in data set [2] (ATCC 9763, 24 h) was determined as 662 µM (≈ 157 µg/mL); in data set [4], 662 µM (≈ 157 µg/mL); in data set [5], 662 µM (≈ 157 µg/mL); in data set [6] (ATCC 10231, 24 h) it was 662 µM (≈ 157 µg/mL); in data set [7] it was 2640 µM (≈ 626 µg/mL); in data set [9] it was 662 µM (≈ 157 µg/mL). The MIC was 2640 µM (≈ 626 µg/mL) in [10]; 2640 µM (≈ 626 µg/mL) in data set [11] (ATCC 16404, 24 h); 2640 µM (≈ 626 µg/mL) in [13]; 2640 µM (≈ 626 µg/mL) in data set [14]; 662 µM (≈ 157 µg/mL) in [15]; 2640 µM (≈ 626 µg/mL) in data set [18]. Moreover, the MIC in data set [19] amounted to 1320 µM (≈ 313 µg/mL). In addition, the 50% lethal concentration (LC50) in data set [20] is on record as 197.4 ppm.

With `CC(C)(C)C1=CC(=O)C(N2CCC[C@H]2C(=O)O)=CC1=O`, the IC50 was 87.3 µM in [1]; 67.2 µM in data set [3]; greater than 200 µM in data set [8]; 186 µM in data set [12]; 44.9 µM in data set [16]; 49.2 µM in data set [17]. Also, the minimal inhibitory concentration (MIC) in [2] (ATCC 9763, 24 h) was found to be 567 µM (≈ 157 µg/mL); in [4] it was 567 µM (≈ 157 µg/mL); in data set [5] it was 567 µM (≈ 157 µg/mL); in [6] (ATCC 10231, 24 h), 567 µM (≈ 157 µg/mL); in data set [7], 2260 µM (≈ 626 µg/mL); in [9], 567 µM (≈ 157 µg/mL). Moreover, the MIC in data set [10] was determined as 2260 µM (≈ 626 µg/mL); in [11] (ATCC 16404, 24 h), 2260 µM (≈ 626 µg/mL); in data set [13], 2260 µM (≈ 626 µg/mL); in data set [14], 2260 µM (≈ 626 µg/mL); in data set [15], 2260 µM (≈ 626 µg/mL); in data set [18], 2260 µM (≈ 626 µg/mL). For the same molecule, the MIC in [19] was 1130 µM (≈ 313 µg/mL). Besides, in [20], the median lethal concentration (LC50) was determined as 883.4 ppm.
